In the library only some 5% were active in any assay of this set; here they are far more common.
T cruzi repl: blocks replication of Trypanosoma cruzi; hit rate 1.4% among 300,000; T. cruzi beta-gal in NIH3T3, luminescence, 90 h; inhibition, % (test concentration not listed); AID 1885;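 active means mean inhibition across valid replicates above about 55%, limit read from the data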;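 further: signal also drops with host cell toxicity which is not excluded here; higher percent means less beta-gal luminescence so fewer parasites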
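Material: NIH/3T3 host cells with β-galactosidase reporter T. cruzi; Input: 5,000 host fibroblasts per well; Medium: DMEM, 2% fetal bovine serum; Compound: 50 nL DMSO compound solution per well; Schedule: 3 h host attachment, then at least 90 h co-culture; Detection: luminescent β-galactosidase signal after 60 min lysis.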
Mdm2-MdmX inh: disrupts the human Mdm2-MdmX interaction; O15151+Q00987; SaOS-2 split-luciferase Mdm2/MdmX complementation, luminescence; inhibition, % at 8 µM; hit rate 3% among 330,000;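 active means inhibition of at least 50% at 8 µM in the primary screen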
Target sequence (O15151 whole entry, looked up): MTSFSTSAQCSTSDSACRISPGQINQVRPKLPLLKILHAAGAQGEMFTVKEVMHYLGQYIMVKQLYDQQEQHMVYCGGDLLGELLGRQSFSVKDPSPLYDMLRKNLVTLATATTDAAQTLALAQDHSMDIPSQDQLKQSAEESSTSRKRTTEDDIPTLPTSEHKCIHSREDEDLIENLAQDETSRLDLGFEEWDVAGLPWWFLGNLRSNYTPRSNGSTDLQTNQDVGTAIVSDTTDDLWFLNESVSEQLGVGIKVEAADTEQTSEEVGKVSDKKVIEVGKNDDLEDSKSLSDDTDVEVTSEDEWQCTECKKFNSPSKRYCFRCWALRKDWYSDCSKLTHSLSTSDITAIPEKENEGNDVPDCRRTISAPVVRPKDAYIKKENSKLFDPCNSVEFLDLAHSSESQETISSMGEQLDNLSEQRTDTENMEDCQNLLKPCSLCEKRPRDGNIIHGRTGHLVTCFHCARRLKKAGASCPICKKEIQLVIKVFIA
Target sequence (Q00987 whole entry, looked up): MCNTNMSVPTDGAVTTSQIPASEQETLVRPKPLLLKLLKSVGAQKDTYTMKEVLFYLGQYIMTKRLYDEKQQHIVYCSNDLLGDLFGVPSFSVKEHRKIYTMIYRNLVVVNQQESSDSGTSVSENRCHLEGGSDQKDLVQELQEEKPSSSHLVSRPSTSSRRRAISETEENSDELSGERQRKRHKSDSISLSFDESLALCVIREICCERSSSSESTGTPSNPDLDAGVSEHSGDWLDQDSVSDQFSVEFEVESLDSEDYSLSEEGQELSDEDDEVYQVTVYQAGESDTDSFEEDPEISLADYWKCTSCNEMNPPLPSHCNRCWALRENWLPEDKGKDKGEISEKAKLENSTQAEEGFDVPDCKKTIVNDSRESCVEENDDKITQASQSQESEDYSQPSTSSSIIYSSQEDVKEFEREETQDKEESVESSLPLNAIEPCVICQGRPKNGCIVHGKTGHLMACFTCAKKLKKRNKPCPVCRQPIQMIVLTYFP
CHOP UPR activ: apoptotic UPR (CHOP) activation; AID 449763; activation, % at 10 µM; CHO-CHOP luciferase reporter, luminescence; percent of tunicamycin response over DMSO baseline; hit rate 0.34% among 330,000;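 active means at 10 µM dose, activation of 40% or more, normalized to positive control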
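Evaluation: % reporter activation, DMSO baseline versus tunicamycin full activation; System: CHO-CHOP luciferase reporter cell line; Input: 500 cells/well; Incubation: 6 h compound treatment, 37 °C; Measured by: Steady-Glo luciferase luminescence; Dosing: one dose, 10 µM in 0.5% DMSO; Buffer or medium: F12 medium, 10% FBS; Benchmarks: positive tunicamycin 10 µg/mL, negative DMSO alone.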
UPR XBP1 act: activators of adaptive arm of unfolded protein response (XBP1). activation, % at 20 µM. hit rate 0.33% among 330,000. AID 463104. CHO-XBP1 luciferase reporter, IRE1-XBP1 UPR activation, luminescence; percent of tunicamycin response, DMSO as zero;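 active means versus positive control, 20 µM dose yields 30% or more activation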
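Test system: CHO-XBP1 luciferase reporter cells | Buffer or medium: Serum-containing F12 medium, 10% FBS | Schedule: 6 h compound exposure at 37 °C, 5% CO2 | Detection: Steady-Glo luciferase glow luminescence, 10 min after reagent addition | Read-out basis: Activation, % of tunicamycin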
Beta cell apopt: beta cell apoptosis inhibition | protection from apoptosis, % (no concentration beside the values) | INS-1E cytokine-induced death, ATP luminescence, 48 h; percent of positive-control rescue, neutral wells zero | hit rate 0.8% among 300,000;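 active means Every replicate reaches about 75%, or at least half do and their mean reaches it too, limit read from the data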;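 further: higher means more ATP so stronger rescue from cytokine killing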
CSC inhib: blocks cancer stem cells. AID 2717. cancer stem cell-like cells viability, luminescence. inhibition, % at 7.5 µM. hit rate 1.1% among 300,000; in the data active means inhibition above about 75%; tested in HMLE shEcad cells
Mdm2 MdmX conf: confirmation of human Mdm2/MdmX interaction inhibitors; shares compounds with Mdm2-MdmX inh; Mdm2-MdmX binding, luminescent assay; inhibition, % at 8 µM; hit rate 55% among 10,000; in the data active means inhibition above about 40%
Full FLuc ctr: inhibits full-length luciferase, flagging false Mdm2/MdmX hits | shares compounds with Mdm2-MdmX inh | SaOS-2 full-length luciferase counterscreen, luminescence | inhibition, % at 8 µM | hit rate 77% among 6,200 | AID 504607;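 active means mean inhibition at 8 µM reaching about 37%, which flags the compound as non-specific, limit read from the data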;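 further: p53-null SaOS-2 cells with luciferase driven by a doxycycline-inducible promoter; compound on cells about two nights before reading with doxycycline added after day one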
A number is an active result; n = inactive; x = no result given.

SMILES	T cruzi repl	Mdm2-MdmX inh	CHOP UPR activ	UPR XBP1 act	Beta cell apopt	CSC inhib	Mdm2 MdmX conf	Full FLuc ctr
NC(=O)C1CCN(C(=O)c2cc(-c3ccc(Cl)s3)nc3ccccc23)CC1	x	n	n	n	n	n	x	x
COc1cc2c(cc1NC(=O)c1cccc([N+](=O)[O-])c1)oc1ccccc12	n	71	n	n	n	n	n	x
Cc1ccc(CC(=O)NCc2ccc(F)cc2)cc1	n	58.1	n	n	n	n	48.0	59.3
O/N=C/c1ccc(-c2cc(Cl)ccc2Cl)o1	n	57	n	n	n	n	42	53
Cc1cccc(N2CCN(C(=O)c3ccc(Cl)c(S(=O)(=O)NCc4ccco4)c3)CC2)c1C	n	70	n	n	n	n	74	42
CCCCCCc1cc2cc(C(=O)Nc3ccc(OC)cc3)c(=O)oc2cc1O	n	100	n	n	n	n	n	x
Cc1cc(C)c2oc(=O)cc(CN3CCN(Cc4ccccc4)CC3)c2c1	n	n	n	n	n	n	x	x
CC(=O)NCc1ccc(S(=O)(=O)N2CCN(S(=O)(=O)c3ccc4ccccc4c3)CC2)cc1	x	62.5	n	n	x	x	n	x
Cc1cc(S(=O)(=O)Nc2ccc(N(C)C)cc2)c(C)s1	n	n	n	n	n	n	x	x
O=[N+]([O-])c1ccc(/C=N/N2CCN(c3ccncc3S(=O)(=O)N3CCCCC3)CC2)cc1	n	n	n	n	n	n	x	x
COc1ccc(-c2cc(C(=O)Nc3ccccc3SC)no2)cc1	n	n	n	n	n	n	x	x
O=C(c1ccc(CSc2nc3ccncc3[nH]2)cc1)N1CCCCCC1	n	n	n	n	n	n	x	x
COc1ccc2nc(SCCN(C)C)[nH]c2c1	n	n	n	n	n	n	x	x
O=C1/C(=C/c2ccccc2Cl)SC(=S)N1CCC(=O)N1CCCCC1CCO (stereo not drawn)	n	52.8	n	n	n	n	n	x
CC(=O)Nc1ccc(NC(=O)C(C)OC(=O)CSc2ccc(Br)cc2C)cc1 (stereo not drawn)	n	n	n	n	n	n	x	x
CC(C)c1ccc(/C=N/NC(=O)CN(c2cccc(Cl)c2Cl)S(C)(=O)=O)cc1	n	61	n	n	n	x	n	x
O=C(NNC1=C(C(=O)C(F)(F)F)CCC1)c1cccc(Cl)c1	n	61.4	n	n	n	112.6	n	64.8
CC(C)(C)C(C(Oc1ccc(Cl)cc1)n1cncn1)n1nnnc1C(c1cccc(Cl)c1)N1CCCCC1 (stereo not drawn)	55	57	n	n	x	n	n	x
CC(=O)Nc1sc(N/N=C\c2ccccc2Cl)nc1-c1cccs1	n	51	n	n	n	n	61	96
COc1ccc(-c2cc(C(=O)Nc3cc(Br)ccc3O)no2)cc1	n	83	n	n	n	n	n	101
CCc1nc(SCC(=O)Nc2ccnc3ccccc23)n[nH]1	n	n	n	n	x	x	x	x
COc1ccc(Nc2nc(C)cc(-c3cc(-c4ccccc4)on3)n2)cc1	n	68	n	n	n	n	50	83
CC(C)C1Cc2c(sc3[nH]c(=S)n(Cc4ccccc4)c(=O)c23)CO1 (stereo not drawn)	n	52.8	n	n	n	138.8	n	x
COc1ccc2nc(Nc3nc(CSc4nc5ccccc5[nH]4)cc(=O)[nH]3)nc(C)c2c1	n	65.4	n	n	76.6	n	52.2	46.2
Cc1nn2c(NCc3ccccn3)cc(C(C)C)nc2c1-c1ccccc1	n	64	n	n	n	n	41	n
COc1ccc(NC(=O)c2ccc(CN3CCN(c4ccccc4)CC3)cc2)cc1	n	n	n	n	n	n	x	x
Cc1ccc(OCC(=O)Nc2nc(-c3ccccn3)cs2)c(C)c1	n	n	n	n	n	x	x	x

Source: PubChem BioAssay
